Test results published in ChEMBL document CHEMBL4422614 (Eur J Med Chem, 2019).
Calls of active or inactive are those of the source. No cut-off for these calls is given here.

Experiments:
[1] = Antioxidant activity assessed as trolox equivalent of AAPH-induced radical scavenging activity at 10 to 20 uM preincubated for 10 mins followed by AAPH addition measured every minute for 120 mins by ORAC fluorescein assay; assay type: functional
In short: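 ORAC values are expressed as trolox equivalents, mean ± SD of three independent experiments.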

Mus musculus [2] = assay: Cognition enhancement activity in amyloid beta (25 to 35 residues) induced C57BL/6J mouse model of Alzheimer's disease assessed as decrease in escape latancy at 4 mg/kg/day, ig administered for 26 consecutive days by Morris water maze test; assay type: functional, organism-based
In short: (§1)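 Mice were randomized into 7 groups. All except sham got an ICV injection of Aβ25-35 (3 nmol); sham got the same volume of saline ICV. Dosing was intragastric daily for 26 days, with 0.5% CMC-Na as vehicle for sham and model. Body weight, diarrhea and emesis-like behavior were monitored.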

Mus musculus [3] = assay: Cognition enhancement activity in amyloid beta (25 to 35 residues) induced C57BL/6J mouse model of Alzheimer's disease assessed as swimming speed at 4 mg/kg/day, ig administered for 26 consecutive days by Morris water maze test (reference value: 15.6 +/- 2.4 cm/sec); assay type: functional; in short: as §1
Mus musculus [4] = assay: Cognition enhancement activity in amyloid beta (25 to 35 residues) induced C57BL/6J mouse model of Alzheimer's disease assessed as increase in number of virtual platform crossing at 4 mg/kg/day, ig administered for 26 consecutive days by Morris water maze test; assay type: functional, organism-based; in short: as §1
Mus musculus [5] = assay: Cognition enhancement activity in amyloid beta (25 to 35 residues) induced C57BL/6J mouse model of Alzheimer's disease assessed as swimming path length in virtual platform at 4 mg/kg/day, ig administered for 26 consecutive days by Morris water maze test (10.2 +/- 3.2 cm); assay type: functional; in short: as §1
Mus musculus [6] = assay: Cognition enhancement activity in amyloid beta (25 to 35 residues) induced C57BL/6J mouse model of Alzheimer's disease assessed as swimming time in effective region at 4 mg/kg/day, ig administered for 26 consecutive days by Morris water maze test (4.3 +/- 1.3 sec); assay type: functional; in short: as §1
Mus musculus [7] = assay: (§2) Neuroprotection in amyloid beta (25 to 35 residues) induced C57BL/6J mouse model of Alzheimer's disease assessed as reduction in ratio of apoptotic neuron in CA1 hippocampus region at 4 mg/kg/day, ig administered for 26 consecutive days by hematoxylin and eosin staining-based light microscopic analysis (reference value: 40.6 +/- 12.5%); assay type: ADME, organism-based; parameters: scale not given: the % may be the effect or the level left; conditions: in vivo, po
In short: (§3)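 Hippocampal CA1, CA3 and DG neurons were stained with H&E after the Aβ25-35 ICV model and 26-day intragastric dosing. Denatured cell index = denatured cells/total cells, n = 5. Values are mean ± SD, two-way ANOVA versus model.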

Mus musculus [8] = assay: as §2, with “CA3” for “CA1”, “80.2” for “40.6”, “8.6%)” for “12.5%)”; assay type: ADME, organism-based; parameters: scale not given: the % may be the effect or the level left; conditions: in vivo, po; in short: as §3
Mus musculus [9] = assay: as §2, with “DG” for “CA1”, “55.8” for “40.6”, “7.2%)” for “12.5%)”; assay type: ADME, organism-based; parameters: scale not given: the % may be the effect or the level left; conditions: in vivo, po; in short: as §3
in vitro = conditions: PAMPA

Question: For `O=C(Nc1c(Cl)cncc1Cl)c1ccc(OC(F)F)c(OCC2CC2)c1` [ROFLUMILAST], which Activity [1] is on record?
Answer: 0.067 equiv

Question: What about the Activity (Mus musculus [2]) of the same compound?
Answer: Active

Question: And the Activity (Mus musculus [3])?
Answer: 14.5 cm/s

Question: What about the Activity (Mus musculus [4]) of the same compound?
Answer: Active

Question: And the Activity (Mus musculus [5])?
Answer: 16 cm

Question: And the Time (Mus musculus [6])?
Answer: 5.4 s

Question: What about the Activity (Mus musculus [7]) of the same compound?
Answer: 16.5%

Question: And the Activity (Mus musculus [8])?
Answer: 38.7%

Question: What about the Activity (Mus musculus [9]) of the same compound?
Answer: 25.1%

Question: And the Papp at 10 h, 100 ug/ml (in vitro)?
Answer: 9.22 ×10⁻⁶ cm/s
